Results: paper PMC4373334 (Journal of Cellular and Molecular Medicine, 2010)

Tests used:
[1] = system: Zucker obese (fa/fa) rats; test: Zucker obese rat, 24-week treatment: body weight and food intake; assay type: in vivo; conditions: 30 weeks of age, 30 mg/kg/day for 24 weeks
Summary of the method: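 Male Zucker fa/fa rats bought at 5 weeks, with lean Fa/Fa littermates as reference. Housed singly at 22 ± 1°C on a 12 h light/dark cycle, standard chow, 1 week acclimation. Randomized to three groups of 12. Test compound given in drinking water, concentration adjusted weekly to 30 mg/kg/24 h, from week 6 to week 30.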

[2] = system: Zucker obese (fa/fa) rats; test: Zucker obese rat: kidney cholesterol and triglycerides content; assay type: in vivo; conditions: end of 24-week treatment, S 9.000 kidney fraction
Summary of the method: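 Zucker fa/fa rats dosed via drinking water at 30 mg/kg/24 h from week 6 to week 30; six rats per group used for tissue. Kidney frozen in liquid nitrogen. Total cholesterol and triglycerides measured with commercial kits in S9000 kidney fraction (0.25 g/ml), expressed as μg/mg protein.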

[3] = Stability in rat kidney S 9000 fraction; assay type: in vitro ADME
Summary of the method: (§1)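 Matrices were human serum (healthy donors, 25–30 yr), human liver S9000 fraction or rat kidney S9000 fraction (0.25 g/ml), pre-warmed 10 min at 37°C. Test compound added from a 1 mM solution in 10 mM PBS, pH 7.4; PBS-only controls run alongside. Sampled at 0–120 min, with 24 h added for serum. Internal standard added, then perchloric acid deproteinization (15 min, 4°C), centrifugation and LC-MS/MS.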

[4] = system: Zucker obese (fa/fa) rats; test: Zucker obese rat: renal morphology and morphometry; assay type: in vivo; conditions: for mean glomerular diameter / glomerular and interstitial changes (glomerulosclerosis, tubulointerstitial damage) versus ZK: 30 weeks; for mean glomerular diameter: ZK 1.098 ± 0.05; for glomerular and interstitial changes (glomerulosclerosis, tubulointerstitial damage) versus ZK: light microscopy
[5] = ACR quenching ability in homogeneous solution; conditions: 60 min; for percentage amount of ACR quenched: ACR 50 μM, quencher 500 μM (1:10); for ACR disappeared: ACR 200 μM, 1:10 molar excess
[6] = system: Zucker obese (fa/fa) rats; test: Zucker obese rat: urinary oxidative/carbonyl stress indices; assay type: in vivo; conditions: end of the experiment; for AGEs: urine fluorescence; for CAR-HNE level / 8-epi-PGF2α level: urine; for CAR-HNE level: LC-ESI-MS/MS
Summary of the method: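 24 h urine from treated Zucker fa/fa rats (drinking water, 30 mg/kg/24 h, weeks 6–30). 8-epi-PGF2α and TXB2 measured by enzyme immunoassay. Low-molecular-weight AGEs read by fluorescence (ex 370/em 440 nm), expressed per mg urinary creatinine. CAR-HNE Michael adduct quantified by LC-ESI-MS/MS.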

[7] = system: Zucker obese (fa/fa) rats; test: Zucker obese rat: renal function; assay type: in vivo; conditions: for restraint of proteinuria/albuminuria/creatininuria: 24 hr urinary excretion, end of treatment; for change in creatinine clearance (GFR) versus ZK / change in plasma creatinine concentration versus ZK / restraint of the increase in urinary albumin-to-creatinine ratio: end of 24-week treatment
[8] = system: Zucker obese (fa/fa) rats; test: Zucker obese rat, 24-week treatment: plasma parameters; assay type: in vivo; conditions: for change in plasma cholesterol versus ZK / change in plasma triglycerides versus ZK: after 24 weeks, 30 mg/kg/day; for insulin resistance (HOMA-IR) versus ZK / reduction of hyperinsulinaemia (plasma insulin) versus ZK / effect on plasma glucose levels: end of 24-week treatment; for effect on plasma glucose levels: fasting
Summary of the method: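 Male Zucker fa/fa rats (lean littermates as reference), 12 per group, received test compound in drinking water at 30 mg/kg/24 h from week 6 to week 30. Plasma spun 15 min at 4°C and stored at –80°C. Cholesterol, triglycerides, glucose and insulin measured by enzymatic-colorimetric kits. HOMA-IR calculated from fasting glucose and insulin.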

[9] = HNE quenching ability in homogeneous solution; conditions: HNE 200 μM; for HNE quenched: 1:10 molar excess, 24 hrs of incubation; for residual amount of HNE: quencher 2 mM (1:10), phosphate buffer pH 7.4, 37°C, 60 min
[10] = Pharmacokinetic profile in the rat after oral administration; assay type: in vivo, Sprague-Dawley rats; conditions: for Cmax: pre-dose concentration subtracted
Summary of the method: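 Single oral dose of 100 mg/kg given to three male Sprague-Dawley rats per test compound. Plasma sampled pre-dose and at 0.25, 0.5, 1, 2, 4, 6 and 24 h, stored at –80°C, and assayed by LC-MS/MS. Pre-dose (endogenous) level subtracted. Non-compartmental analysis: Cmax and tmax read from raw data; AUC0–tlast by linear trapezoidal rule.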

Stability = assay type: in vitro ADME, human; conditions: for stability to enzymatic hydrolysis in human serum: 37°C, followed over 24 hrs
Summary of the method: as §1

[11] = system: Zucker obese (fa/fa) rats; test: Zucker obese rat: systolic blood pressure by tail-cuff plethysmography; assay type: in vivo; conditions: end of the experiment (30 weeks)
Summary of the method: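 Zucker fa/fa rats dosed in drinking water (30 mg/kg/24 h, weeks 6–30). Systolic pressure taken monthly by tail-cuff plethysmography in conscious, unanaesthetized rats pre-warmed 30 min at 37°C and restrained in a plastic chamber. Heart rate taken from the arterial pulse wave.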

[12] = Stability in human liver S 9.000 fraction; assay type: in vitro ADME; conditions: within 15 min, then unchanged until 120 min
Summary of the method: as §1

[13] = Zucker obese rat: carnosine levels in plasma, urine and renal tissue; assay type: in vivo; conditions: for Carnosine level, Urine: no compound given during 24 hr in metabolic cage
[14] = system: Zucker obese (fa/fa) rats; test: Zucker obese rat: kidney protein carbonyl content; assay type: in vivo; conditions: for Kidney PCOs: end of the experiment; for reduction of kidney PCOs versus ZK: kidney homogenates
Summary of the method: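 Kidneys taken at week 30 from Zucker fa/fa rats (six per group) given test compound in drinking water at 30 mg/kg/24 h. Homogenate 25% w/v in 0.15 M KCl, pH 7.4, with protease inhibitors, centrifuged at 12,000 ×g for 10 min. Total protein carbonyls read at 366 nm (ε 22,000/M/cm), expressed as nmoles/mg protein.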

[15] = system: Zucker obese (fa/fa) rats; test: Zucker obese rat: tail tendon collagen solubility and Ehrlich adducts; assay type: in vivo; conditions: for reduction of Ehrlich positive material versus ZK: not significant; for Collagen solubility: acetic acid; for Collagen solubility / Ehrlich adducts: end of the experiment
Summary of the method: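 Tail tendons from treated Zucker fa/fa rats (drinking water, 30 mg/kg/24 h, weeks 6–30) cleaned and washed in ice-cold 75 mM phosphate buffer, pH 7.00, then lyophilized. Solubility determined on 10 mg samples; hydroxyproline measured after acid hydrolysis, collagen taken as 14% hydroxyproline. Ehrlich adducts and fluorescence (ex 365/em 416 nm) measured on 50 mg pepsin-digested collagen, blank-corrected, per mg collagen.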

[16] = human beings receiving 450 mg, 15 min up to 300 min; cited from earlier work
Stability in rat serum = assay type: in vitro ADME
[17] = cited from earlier work
[18] = male, Sprague-Dawley, rat, plasma, po, 100 mg/kg

## NCCC(=O)N[C@H](Cc1c[nH]cn1)C(=O)O [D-CAR, β-alanyl-D-histidine]
[1]
  body weight difference versus LN: +40%
  body weight difference versus ZK: –9%
[2]
  total cholesterol content in kidney: 6.668 ± 0.5087 μg/mg protein
  triglycerides content in kidney: 10.66 ± 0.3616 μg/mg protein
[3]; 120 min of incubation
  remaining in rat kidney: 91%
[4]
  mean glomerular diameter: 1.042 ± 0.005
  glomerular and interstitial changes (glomerulosclerosis, tubulointerstitial damage) versus ZK: not significantly modified
[4]; electron microscopy, four animals per group
  GBM thickness: 3.75 ± 0.8 nm
[5]
  percentage amount of ACR quenched: 65.0 ± 3.3%
  ACR disappeared: ~100%
[6]
  effect on urinary TXB2 excretion rates: did not affect
  increase in urinary CAR-HNE levels compared to ZK: 2.2 fold
  AGEs: 324.4 ± 21.8 ^* ^* FU/mg creatinine/day
  CAR-HNE level: 0.982 ± 0.33 nmol/day
  8-epi-PGF2α level: 42.1 ± 3.9 ng/day
[7]
  restraint of proteinuria/albuminuria/creatininuria: approximately 50%
  change in creatinine clearance (GFR) versus ZK: +25.1%
  change in plasma creatinine concentration versus ZK: –36%
  restraint of the increase in urinary albumin-to-creatinine ratio: 65–70%
[8]
  change in plasma cholesterol versus ZK: –45%
  change in plasma triglycerides versus ZK: –43%
  insulin resistance (HOMA-IR) versus ZK: significantly improved
  reduction of hyperinsulinaemia (plasma insulin) versus ZK: 33.03%
  effect on plasma glucose levels: did not significantly affect
[9]
  HNE quenched: ~100%
  residual amount of HNE: 46.9 ± 2.3%
[10]; oral 100 mg/kg, rat plasma
  half-life: 3.36 h
  systemic exposure up to infinite time AUC(0–∞): 318.62 ± 24.75 µM·h
  time until plasma concentration returned to baseline: 24 h
  Cmax: 52.86 ± 2.86 µM
[10]; oral 100 mg/kg, rat plasma, 100 mg/kg
  tmax: 2 h
Stability
  stability to enzymatic hydrolysis in human serum: remained unchanged until 6 hrs incubation
Stability; after 24 hrs of incubation
  decrease in human serum: 6%
[11]
  SBP: 137 ± 4 mmHg
  reduction of SBP versus ZK: 15.7%
[12]
  hydrolysis in human liver: ~30%
[13]; end of the experiment
  Carnosine level, Kidney: 127.7 ± 17.00 ^* ^*/°°° nmol/g wet tissue
  increase in kidney CAR content compared to ZK: 14.4 fold
  increase of plasma carnosine concentration: > 10 fold
  Carnosine level, Urine: 10,069 ± 1844 ^* ^*/°°° nmol/day
[13]; end of the experiment, 30 mg/kg/day for 24 weeks
  Carnosine level, Plasma: 5.37 ± 3.04 nmol/mL
[14]
  Kidney PCOs: 6.61 ± 1.52 ^* nmol/mg prot
  reduction of kidney PCOs versus ZK: 42.61%
[15]
  reduction of Ehrlich positive material versus ZK: ~21.7%
[15]; tail tendon collagen
  Collagen solubility: 71.4 ± 3.14 ^* ^* %
  Ehrlich adducts: 0.747 ± 0.384 µmol/mg

## NCCC(=O)N[C@@H](Cc1cnc[nH]1)C(=O)O [L-CAR, β-alanyl-L-histidine]
[1]
  body weight difference versus LN: +35.8%
  body weight difference versus ZK: –12%
[2]
  total cholesterol content in kidney: 6.31 ± 0.5115 μg/mg protein
  triglycerides content in kidney: 12.01 ± 0.9528 μg/mg protein
[3]; during the sample processing time
  hydrolysis in rat kidney: about 93%
[4]
  mean glomerular diameter: 1.023 ± 0.02
  glomerular and interstitial changes (glomerulosclerosis, tubulointerstitial damage) versus ZK: not significantly modified
[16]
  CAR in serum after oral supplementation: No CAR was detected in serum specimens
[5]
  percentage amount of ACR quenched: 63.8 ± 3.5%
  ACR disappeared: ~100%
[6]
  effect on urinary TXB2 excretion rates: did not affect
  increase in urinary CAR-HNE levels compared to ZK: 1.7 fold
  AGEs: 337.2 ± 28.7 ^* FU/mg creatinine/day
  CAR-HNE level: 0.749 ± 0.37 nmol/day
  8-epi-PGF2α level: 37.6 ± 4.3 ng/day
[7]
  restraint of proteinuria/albuminuria/creatininuria: approximately 50%
  change in creatinine clearance (GFR) versus ZK: +28.3%
  change in plasma creatinine concentration versus ZK: –31.7%
  restraint of the increase in urinary albumin-to-creatinine ratio: 65–70%
[8]
  change in plasma cholesterol versus ZK: –40%
  change in plasma triglycerides versus ZK: –35%
  insulin resistance (HOMA-IR) versus ZK: significantly improved
  reduction of hyperinsulinaemia (plasma insulin) versus ZK: 28.08%
  effect on plasma glucose levels: did not significantly affect
[9]
  HNE quenched: ~100%
  residual amount of HNE: 46.2 ± 2.73%
[10]; [18]
  half-life: 0.24 ± 0.02 h
  tmax: 1 h
[10]; oral 100 mg/kg, rat plasma
  systemic exposure up to infinite time AUC(0–∞): 118.45 ± 9.24 µM·h
  time until plasma concentration returned to baseline: 2 h
  Cmax: 147.7 ± 6.50 µM
Stability
  stability to enzymatic hydrolysis in human serum: rapidly disappeared in human serum at the first time-point (60 min.)
Stability; in vitro studies in the authors' laboratories
  time to disappearance in human serum: ≤ 5 min
[11]
  SBP: 145 ± 3 mmHg
  reduction of SBP versus ZK: 11.5%
[12]
  hydrolysis in human liver: ~30%
[13]; Zucker obese, rat, plasma, oral, 30 mg/kg/day
  concentration at 24 weeks: 0.473 ± 0.13 µM
[13]; end of the experiment
  Carnosine level, Kidney: 14.67 ± 2.09 nmol/g wet tissue
  increase in kidney CAR content compared to ZK: 1.6 fold
  Carnosine level, Urine: 32.62 ± 1.25 nmol/day
Stability in rat serum
  stability in rat serum: no significant reduction within at least 6 hrs
[14]
  Kidney PCOs: 8.83 ± 1.91 nmol/mg prot
  reduction of kidney PCOs versus ZK: 23.4%
[15]
  reduction of Ehrlich positive material versus ZK: ~9.1%
[15]; tail tendon collagen
  increase of collagen solubility compared to ZK: 66.4%
  Collagen solubility: 65.4 ± 2.58 ^* %
  Ehrlich adducts: 0.868 ± 0.39 µmol/mg
[17]
  time to hydrolysis in human serum: ≤ 5 min
